The record followed here is ChEMBL document CHEMBL4673308, “Synthesis and evaluation of new dinitrobenzamide mustards in human prostate cancer” (Bioorg Med Chem Lett, 2021).

The test system of data set [1] is DU-145. The data set is described as follows: Cytotoxicity against human DU145 cells assessed as reduction in cell viability incubated for 2 hrs under hypoxic condition followed washed with fresh media incubated for 3 days by alamar blue assay. The class given is functional, cell-based. Put shortly:
(§1)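 Cells exposed to the mustards across a concentration range for 2 h under hypoxia (N2) or normoxia (air), then washed and incubated 3 days under normoxia. Viability was read with alamarBlue, and IC50 is reported as mean ± SEM.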
In general terms: The colour change of resazurin is a common sign of viable cells or microbes.

The test system of data set [2] is DU-145. The data set is described as follows: Cytotoxicity against human DU145 cells assessed as reduction in cell viability incubated for 2 hrs under normoxic condition followed by washed with fresh media incubated for 3 days by alamar blue assay. The class given is functional, cell-based. Put shortly: as §1
The subject of data set [3] is PC-3. The data set is described as follows: Cytotoxicity against human PC-3 cells assessed as reduction in cell viability incubated for 2 hrs under hypoxic condition followed by washed with fresh media incubated for 3 days by alamar blue assay. Format: functional, cell-based. Put shortly:
as §1

A short description of data set [4]: Lipophilicity, logD of compound at pH 7.4 by microscale shake flask method. The class given is physicochemical. The conditions noted are these: buffer. The gist of the method: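 Distribution coefficient measured at pH 7.4 and reported as mean ± SEM from two or more independent experiments, each in triplicate.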
A short description of data set [5]: Selectivity index, ratio of IC50 for human PC-3 cells under normoxic condition to IC50 human PC-3 cells under hypoxia condition incubated for 2 hrs followed by washed with fresh media incubated for 3 days by alamar blue assay. Format: functional. The gist of the method: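 PC-3 hypoxia selectivity is the IC50 in air divided by the IC50 under N2. Both come from the 2 h exposure, wash, 3-day normoxic incubation and alamarBlue viability readout.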

Data set [6] deals with PC-3. The data set is described as follows: Cytotoxicity against human PC-3 cells assessed as reduction in cell viability incubated for 2 hrs under normoxic condition followed by washed with fresh media incubated for 3 days by alamar blue assay. Format: functional, cell-based. The gist of the method:
as §1

The test system of data set [7] is PC-3. The data set is described as follows: Cytotoxicity against human PC-3 cells assessed as reduction in cell viability preincubated for 4 hrs in hypoxia and further incubated for 5 days in fresh medium by SRB assay. The class given is functional, cell-based. (In general: In SRB staining, fixed cells bind dye roughly in proportion to their protein.)

SMILES strings stand for the structures.

`CS(=O)(=O)OCCN(CCBr)c1c(C(=O)NCCO)cc([N+](=O)[O-])cc1[N+](=O)[O-]`: the IC50 in data set [1] is 78 µM; in data set [2], 210 µM; in data set [3] it was 48 µM; in data set [6], 320 µM; in data set [7] it was 7.3 µM. The molecule further showed a logD in data set [4] of 0.8. The “Ratio IC50” value in data set [5] came out at 6.7.

Regarding `CS(=O)(=O)OCCN(CCBr)c1c(C(=O)NCCC(=O)O)cc([N+](=O)[O-])cc1[N+](=O)[O-]`, the IC50 was 56 µM in data set [1], 326 µM in data set [2], 41 µM in data set [3] and 417 µM in data set [6]. In data set [4], this molecule showed a logD of -0.71. Also, in data set [5], the “Ratio IC50” value is 10.

Take `Cc1ccc(S(=O)(=O)OCCN(CCBr)c2c(C(=O)NCCC(=O)O)cc([N+](=O)[O-])cc2[N+](=O)[O-])cc1`: the IC50 in data set [1] is 54 µM; in data set [2], 363 µM; in data set [3], 42 µM; in data set [6], 460 µM. This molecule yielded a logD in data set [4] of 1.03. In addition, the “Ratio IC50” value in data set [5] was 11.

Consider `O=C(NCCO)c1cc([N+](=O)[O-])cc([N+](=O)[O-])c1N(CCBr)CCBr`, for which the IC50 in data set [1] stood at 80 µM; in data set [2], 177 µM; in data set [3], 26 µM; in data set [6] it was 193 µM. This molecule had a logD in data set [4] of 1.7. Further, the “Ratio IC50” value in data set [5] is given as 7.4.

As for `Cc1ccc(S(=O)(=O)OCCN(CCBr)c2c(C(=O)NCCO)cc([N+](=O)[O-])cc2[N+](=O)[O-])cc1`, the 50% inhibitory concentration (IC50) in data set [1] was 28 µM; in data set [2] it was 108 µM; in data set [3], 37 µM; in data set [6], 146 µM. The molecule further had a logD in data set [4] of 0.95. In addition, the “Ratio IC50” value in data set [5] was 3.9.

As to `O=C(NCCO)c1cc([N+](=O)[O-])cc([N+](=O)[O-])c1N(CCBr)CCOS(=O)(=O)C(F)(F)F`, the IC50 in data set [1] is 51 µM; in data set [2] it was 470 µM; in data set [3], 42 µM; in data set [6], 245 µM. In data set [4], the logD stood at 0.33. In addition, in data set [5], the “Ratio IC50” value is 5.8.

On to `O=C(O)CCNC(=O)c1cc([N+](=O)[O-])cc([N+](=O)[O-])c1N(CCBr)CCOS(=O)(=O)C(F)(F)F`, for which the IC50 in data set [1] amounted to 68 µM; in data set [2], 480 µM; in data set [3], 90 µM; in data set [6], 350 µM. For the same molecule, the pH-dependent lipophilicity (logD) in data set [4] is recorded as 0.15. Also, in data set [5], the “Ratio IC50” value turned out to be 3.9.

In the case of `O=C(O)CCNC(=O)c1cc([N+](=O)[O-])cc([N+](=O)[O-])c1N(CCBr)CCBr`, the IC50 turned out to be 47 µM in data set [1], 413 µM in data set [2], 75 µM in data set [3] and 490 µM in data set [6]. In data set [4], this molecule came in with a logD of 0.42. Further, the “Ratio IC50” value in data set [5] is recorded as 6.5.

Broadly, the IC50 is the midpoint of a concentration-inhibition curve. One may read the logD as the decadic logarithm of the distribution of all forms, ionised or not, between an organic phase and buffer at a given pH. A higher logD goes with higher lipophilicity.
